Screening results deposited in PubChem BioAssay by Broad Institute.
DYRK1A inh: inhibitors of rat Dyrk1A kinase. ADP-Glo luminescence, NFATc1 peptide. hit rate 0.43% among 310,000. Q63470. inhibition, % at 12.5 µM; in the data active = inhibition above about 50%;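 also: plate controls were vehicle with enzyme for no effect and no enzyme for full effect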
Rtt109 Vps75: C. albicans Rtt109 histone acetyltransferase inhibition | purified Rtt109/Vps75, ThioGlo CoA-SH fluorescence, 4 h | Q5AAJ8 | inhibition, % at 34.9 µM | AID 540336 | hit rate 0.16% among 330,000;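 active = inhibition of at least 50% in every replicate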
Target sequence (Q5AAJ8 whole entry, looked up): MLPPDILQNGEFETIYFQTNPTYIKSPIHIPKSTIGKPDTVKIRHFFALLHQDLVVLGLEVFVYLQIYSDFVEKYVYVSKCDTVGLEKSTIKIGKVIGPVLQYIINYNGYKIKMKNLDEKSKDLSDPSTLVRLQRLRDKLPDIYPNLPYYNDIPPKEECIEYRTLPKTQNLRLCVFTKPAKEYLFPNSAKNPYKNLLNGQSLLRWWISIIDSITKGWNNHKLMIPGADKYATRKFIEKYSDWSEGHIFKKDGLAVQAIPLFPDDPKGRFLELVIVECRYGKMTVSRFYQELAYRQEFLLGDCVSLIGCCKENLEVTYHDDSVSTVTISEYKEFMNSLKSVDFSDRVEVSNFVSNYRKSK
dFosB activator: mouse delta FosB homodimer activation | P13346 | purified delta FosB, TAMRA-CDK5 oligo fluorescence polarization; percent of positive-control signal above neutral wells | activation, % at 25 µM | hit rate 0.99% among 340,000;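 active = mean activation above about 17%, with every replicate also reaching it, limit read from the data, passing the limit was not always enough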
CAL PDZ FP-1: blocks peptide binding to human CAL PDZ domain | Q9HD26 | purified CAL PDZ, TMR-peptide fluorescence polarization, 1 h | inhibition, % at 20 µM | hit rate 0.02% among 330,000;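 active = highest replicate inhibition of at least 40%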;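 also: plate controls were DMSO neutral control wells for no effect and unlabeled competitor peptide control wells for full effect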
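Assay system – tagged CAL PDZ protein CerCALP, purified · Timing – 1 h at RT · Compound – single point, 20 µM · Measured by – fluorescence polarization from S- and P-plane intensities, G-factor corrected · Evaluation – inhibition from polarization loss · Probe or stimulus – TMR reporter peptide T*-PRC34 · Buffer or medium – pH 7.4 phosphate-saline buffer, reducing agent, detergent, IgG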
CDK5 p35 inh: inhibitors of human CDK5/p35 kinase; Recombinant CDK5/p35, ADP-Glo luminescence, 60 min; Q00535+Q15078; AID 488839; inhibition, % at 10 µM; hit rate 0.01% among 330,000;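 active = highest replicate inhibition of at least 50% and at least 75% of replicates reaching 50%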;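 also: plate controls were DMSO neutral control for no effect and GW8510 at 10 µM for full effect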
CAL PDZ FP-2: inhibitors of human CAL PDZ peptide binding; purified CAL PDZ, TMR-peptide fluorescence polarization, 1 h; AID 602252; inhibition, % at 24.9 µM; hit rate 0.92% among 300,000; Q9HD26;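 active = mean inhibition of at least 30% with at least half of replicates also reaching 30%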;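 also: 0% = DMSO neutral control and 100% = excess unlabeled competitor peptide PRC23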
* hit, by the source's call; ! = a repeat was not active. A selection: hits, their analogues and other compounds. The true share with any hit is near 2.2%.

Screening COc1ccc(NS(=O)(=O)c2cc(NC(=O)CCc3ccc(OC)c(OC)c3)ccc2N2CCOCC2)cc1 returned Rtt109 Vps75 33, dFosB activator -2, CAL PDZ FP-1 -2, CDK5 p35 inh 0 and CAL PDZ FP-2 3.
COc1cccc(NC(=O)Cc2nnc(SCC(=O)NC3CCCCC3)n2C)c1 was read as DYRK1A inh 1, Rtt109 Vps75 3, dFosB activator 0, CAL PDZ FP-1 0 and CDK5 p35 inh 2.
O=C(NCCc1ccccc1)C1CCN(C2CCN(Cc3ccco3)CC2)CC1 was read as DYRK1A inh 7, Rtt109 Vps75 14, dFosB activator 3, CAL PDZ FP-1 12, CDK5 p35 inh -2 and CAL PDZ FP-2 30*.
`Cc1ccc(/C=c2/sc3n(c2=O)CCCN=3)o1` gave DYRK1A inh 0, Rtt109 Vps75 16, dFosB activator -5 and CDK5 p35 inh 0.
Screening Cc1ccccc1NC(=O)Cc1nc(COC(=O)c2cc(Br)ccc2O)cs1 returned Rtt109 Vps75 4, dFosB activator inconclusive, CAL PDZ FP-1 0, CDK5 p35 inh -2 and CAL PDZ FP-2 -1.
For CCCCNS(=O)(=O)c1cc(-c2nn(C)c(=O)c3ccccc23)ccc1C the results were DYRK1A inh -2, Rtt109 Vps75 3, dFosB activator -7, CAL PDZ FP-1 -1, CDK5 p35 inh -2 and CAL PDZ FP-2 56*.
Screening COc1ccc(Nc2nc(N)c([N+](=O)[O-])c(NCc3ccccc3)n2)cc1 returned DYRK1A inh 0, Rtt109 Vps75 12, dFosB activator 29*, CAL PDZ FP-1 1, CDK5 p35 inh -2 and CAL PDZ FP-2 -4.
`CC(=O)CSc1ccc(-c2nc3cc(C)c(C)cc3[nH]2)cn1` gave DYRK1A inh 2, Rtt109 Vps75 -13, dFosB activator -4, CAL PDZ FP-1 -5 and CDK5 p35 inh -2.
CCOC(=O)C(NCc1ccco1)(NC(=O)c1ccccc1)C(F)(F)F (stereo not given) was read as DYRK1A inh -2, Rtt109 Vps75 7, dFosB activator 3, CAL PDZ FP-1 -1, CDK5 p35 inh 2 and CAL PDZ FP-2 43*.
CCOc1ccc(NC(=O)CN(C)C(=O)c2ccc3nc(CC)c(CC)nc3c2)cc1OCC was read as DYRK1A inh -2, Rtt109 Vps75 -9, dFosB activator -3, CAL PDZ FP-1 0, CDK5 p35 inh 1 and CAL PDZ FP-2 39*.
`Fc1ccc(C2CC(c3ccco3)=Nc3ccccc3S2)cc1` (stereo not given) gave DYRK1A inh 8, Rtt109 Vps75 56*, dFosB activator -3, CAL PDZ FP-1 -5, CDK5 p35 inh -2 and CAL PDZ FP-2 -3.
Cc1ccccc1NC(=O)Nc1ccccn1 was read as DYRK1A inh 2, Rtt109 Vps75 2, dFosB activator -1, CAL PDZ FP-1 0, CDK5 p35 inh 1 and CAL PDZ FP-2 -3.
`O=C1Cc2cc(NS(=O)(=O)c3cc(F)ccc3F)cc3c2N1CCC3` gave DYRK1A inh -4, Rtt109 Vps75 -14, dFosB activator -14, CAL PDZ FP-1 -4, CDK5 p35 inh 1 and CAL PDZ FP-2 -2.
`O=C(Nc1cc(Cl)ccn1)C1CCN(S(=O)(=O)c2cccs2)CC1` gave DYRK1A inh 6, Rtt109 Vps75 -4, dFosB activator 1, CAL PDZ FP-1 0, CDK5 p35 inh 0 and CAL PDZ FP-2 33*.
`CCN(c1ccccc1)S(=O)(=O)c1ccc(Cl)c(NC(=O)CNC(C)c2ccccc2)c1` (stereo not given) gave DYRK1A inh -1, Rtt109 Vps75 7, dFosB activator -7, CAL PDZ FP-1 -6, CDK5 p35 inh -4 and CAL PDZ FP-2 -6.
CC(SCC(=O)Nc1ccccc1)c1nc2ccccc2c(=O)[nH]1 (stereo not given) was read as Rtt109 Vps75 -4, dFosB activator -6, CAL PDZ FP-1 0, CDK5 p35 inh -1 and CAL PDZ FP-2 18.
`Cc1cc(S(=O)(=O)NCC(c2ccc(F)cc2)N2CCN(C)CC2)ccc1F` (stereo not given) gave DYRK1A inh -9, Rtt109 Vps75 inconclusive, dFosB activator 3, CAL PDZ FP-1 0 and CDK5 p35 inh 0.
COc1ccc(N=Nc2c(C)[nH]c3ccccc23)cc1 was read as DYRK1A inh -2, Rtt109 Vps75 3, dFosB activator -10, CAL PDZ FP-1 2, CDK5 p35 inh 0 and CAL PDZ FP-2 -2.
Cc1sc2nc(SCCN(C)C)n(-c3ccccc3)c(=O)c2c1-c1ccc(F)cc1 was read as DYRK1A inh -3, Rtt109 Vps75 8, dFosB activator 22*, CAL PDZ FP-1 -2, CDK5 p35 inh -1 and CAL PDZ FP-2 -3.
CCc1ccc(NC(=O)NCC2CCN(Cc3cccc(Cl)c3)CC2)cc1 was read as DYRK1A inh -5, Rtt109 Vps75 -7, dFosB activator -4, CAL PDZ FP-1 0, CDK5 p35 inh 1 and CAL PDZ FP-2 0.
For CCCCCCCCCCCCCCCC[n+]1cccc(C(=O)N(CC)CC)c1 the results were DYRK1A inh 3, Rtt109 Vps75 74*!, dFosB activator 16, CAL PDZ FP-1 -1, CDK5 p35 inh 1 and CAL PDZ FP-2 -6.
For CC(Sc1cccc[n+]1[O-])C(=O)NC1CCCCC1C (stereo not given) the results were Rtt109 Vps75 -2, dFosB activator 0, CAL PDZ FP-1 -2, CDK5 p35 inh 1 and CAL PDZ FP-2 -4.
NS(=O)(=O)c1ccc(NC(=O)COc2ncnc3c2cnn3-c2ccccc2)cc1 was read as DYRK1A inh 1, Rtt109 Vps75 -4, dFosB activator 21*, CAL PDZ FP-1 -3, CDK5 p35 inh -5 and CAL PDZ FP-2 -2.
NC1=NC(=O)/C(=C/c2cn(CCC(=O)O)nc2-c2ccc(Cl)cc2)S1 was read as DYRK1A inh -6, Rtt109 Vps75 2, dFosB activator -10, CAL PDZ FP-1 0, CDK5 p35 inh -1 and CAL PDZ FP-2 -5.
`CCOC(=O)/C=C/S(=O)(=O)c1ccc(NC(C)=O)cc1` gave DYRK1A inh 5, Rtt109 Vps75 124*, dFosB activator 3, CAL PDZ FP-1 -1, CDK5 p35 inh 1 and CAL PDZ FP-2 1.
COc1cc2c(cc1OC)C(c1cc3ccc(C)cc3[nH]c1=O)N(C(=O)c1ccco1)CC2 (stereo not given) was read as DYRK1A inh 3, Rtt109 Vps75 14, dFosB activator -8, CAL PDZ FP-1 -2, CDK5 p35 inh 0 and CAL PDZ FP-2 41*.
O=C(COC(=O)c1cc(Br)ccc1O)Nc1ccc2c(c1)OCCO2 was read as DYRK1A inh -3, Rtt109 Vps75 5, dFosB activator 23*, CAL PDZ FP-1 0 and CDK5 p35 inh -2.
`COc1cc([N+](=O)[O-])ccc1N1C(=O)C2C3C=CC(C4CC34)C2C1=O` (stereo not given) gave DYRK1A inh 3, Rtt109 Vps75 -15, dFosB activator 4, CAL PDZ FP-1 0, CDK5 p35 inh 0 and CAL PDZ FP-2 -2.
